Results reported in ChEMBL document CHEMBL4004830 (J Med Chem, 2017).

Key:
[1] = tested on: MV4-11; experiment: Induction of apoptosis in human MV4-11 cells assessed as viable cells at 5 times GI50 after 24 hrs by annexin V/propidium iodide staining based flow cytometry (reference value: 93.05%); format: functional
[2] = tested on: MV4-11; experiment: Growth inhibition of human MV4-11 cells after 72 hrs by resazurin assay; format: functional; settings: MV4-11, 72 h
In short: (§1)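 72 h antiproliferation assay, resazurin read-out for MV4-11 and MTT read-out for MDA-MB-453; values from at least two replicates.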

[3] = tested on: MV4-11; experiment: Induction of apoptosis in human MV4-11 cells assessed as early apoptotic cells at GI50 after 24 hrs by annexin V/propidium iodide staining based flow cytometry (reference value: 2.01%); format: functional
[4] = tested on: MOLM-13; experiment: Growth inhibition of human MOLM13 cells after 72 hrs by resazurin or MTT assay; format: functional; settings: MOLM-13, 72 h
[5] = tested on: MV4-11; experiment: Cell cycle arrest in human MV4-11 cells assessed as accumulation at G1 phase at 10 times GI50 after 24 hrs by propidium iodide staining based flow cytometry (reference value: 58.99%); format: functional
In short: (§2)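 MV4-11 cells were treated with increasing concentrations for 24 h. Cells were then harvested, fixed and stained with propidium iodide before flow cytometric cell cycle analysis.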

[6] = tested on: MV4-11; experiment: Induction of apoptosis in human MV4-11 cells assessed as necrotic cells at 10 times GI50 after 24 hrs by annexin V/propidium iodide staining based flow cytometry (reference value: 0.06%); format: functional
[7] = tested on: MV4-11; experiment: Induction of apoptosis in human MV4-11 cells assessed as late apoptotic cells at 5 times GI50 after 24 hrs by annexin V/propidium iodide staining based flow cytometry (reference value: 4.87%); format: functional
[8] = tested on: LNCaP C4-2B; experiment: Growth inhibition of human C4-2B cells after 72 hrs by resazurin or MTT assay; format: functional
[9] = tested on: MV4-11; experiment: Induction of apoptosis in human MV4-11 cells assessed as necrotic cells at 5 times GI50 after 24 hrs by annexin V/propidium iodide staining based flow cytometry (reference value: 0.06%); format: functional
[10] = tested on: MV4-11; experiment: Induction of apoptosis in human MV4-11 cells assessed as early apoptotic cells at 10 times GI50 after 24 hrs by annexin V/propidium iodide staining based flow cytometry (reference value: 2.01%); format: functional
[11] = tested on: A2780; experiment: Growth inhibition of human A2780 cells after 72 hrs by resazurin or MTT assay; format: functional; settings: A2780, 72 h
[12] = tested on: MV4-11; experiment: Cell cycle arrest in human MV4-11 cells assessed as accumulation at G2/M phase at GI50 after 24 hrs by propidium iodide staining based flow cytometry (reference value: 18.11%); format: functional; in short: as §2
[13] = Growth inhibition of nontransformed human BPH1 cells after 72 hrs by resazurin or MTT assay; format: cell-based; settings: BPH-1 cells (nontransformed)
[14] = tested on: MV4-11; experiment: Cell cycle arrest in human MV4-11 cells assessed as accumulation at S phase at 10 times GI50 after 24 hrs by propidium iodide staining based flow cytometry (reference value: 21.97%); format: functional; in short: as §2
[15] = tested on: MV4-11; experiment: Cell cycle arrest in human MV4-11 cells assessed as accumulation at sub-G1 phase at 5 times GI50 after 24 hrs by propidium iodide staining based flow cytometry (reference value: 0.91%); format: functional; in short: as §2
[16] = tested on: NB-4; experiment: Growth inhibition of human NB4 cells after 72 hrs by resazurin or MTT assay; format: functional; settings: NB-4, 72 h
[17] = tested on: MV4-11; experiment: Cell cycle arrest in human MV4-11 cells assessed as accumulation at G2/M phase at 5 times GI50 after 24 hrs by propidium iodide staining based flow cytometry (reference value: 18.11%); format: functional; in short: as §2
[18] = tested on: MV4-11; experiment: Induction of apoptosis in human MV4-11 cells assessed as viable cells at GI50 after 24 hrs by annexin V/propidium iodide staining based flow cytometry (reference value: 93.05%); format: functional
[19] = Growth inhibition of human M238 cells after 72 hrs by resazurin or MTT assay; format: functional; settings: M238, 72 h
[20] = tested on: MV4-11; experiment: Induction of apoptosis in human MV4-11 cells assessed as late apoptotic cells at 10 times GI50 after 24 hrs by annexin V/propidium iodide staining based flow cytometry (reference value: 4.87%); format: functional
[21] = tested on: MV4-11; experiment: Induction of apoptosis in human MV4-11 cells assessed as early apoptotic cells at 5 times GI50 after 24 hrs by annexin V/propidium iodide staining based flow cytometry (reference value: 2.01%); format: functional
[22] = Growth inhibition of human M229 cells after 72 hrs by resazurin or MTT assay; format: functional; settings: M229, 72 h
[23] = Growth inhibition of human M249R cells after 72 hrs by resazurin or MTT assay; format: functional; settings: M249, 72 h
[24] = tested on: MV4-11; experiment: Induction of apoptosis in human MV4-11 cells assessed as necrotic cells at GI50 after 24 hrs by annexin V/propidium iodide staining based flow cytometry (reference value: 0.06%); format: functional
[25] = tested on: MV4-11; experiment: Induction of apoptosis in human MV4-11 cells assessed as viable cells at 10 times GI50 after 24 hrs by annexin V/propidium iodide staining based flow cytometry (reference value: 93.05%); format: functional
[26] = tested on: MV4-11; experiment: Induction of apoptosis in human MV4-11 cells assessed as late apoptotic cells at GI50 after 24 hrs by annexin V/propidium iodide staining based flow cytometry (reference value: 4.87%); format: functional
[27] = tested on: MV4-11; experiment: Cell cycle arrest in human MV4-11 cells assessed as accumulation at sub-G1 phase at GI50 after 24 hrs by propidium iodide staining based flow cytometry (reference value: 0.91%); format: functional; in short: as §2
[28] = tested on: MV4-11; experiment: Cell cycle arrest in human MV4-11 cells assessed as accumulation at G2/M phase at 10 times GI50 after 24 hrs by propidium iodide staining based flow cytometry (reference value: 18.11%); format: functional; in short: as §2
[29] = tested on: MV4-11; experiment: Cell cycle arrest in human MV4-11 cells assessed as accumulation at sub-G1 phase at 10 times GI50 after 24 hrs by propidium iodide staining based flow cytometry (reference value: 0.91%); format: functional; in short: as §2
[30] = tested on: MCF7; experiment: Growth inhibition of human MCF7 cells after 72 hrs by resazurin or MTT assay; format: functional; settings: MCF7, 72 h
[31] = tested on: MDA-MB-468; experiment: Growth inhibition of human MDA-MB-468 cells after 72 hrs by resazurin or MTT assay; format: functional; settings: MDA-MB-468, 72 h
[32] = tested on: MV4-11; experiment: Cell cycle arrest in human MV4-11 cells assessed as accumulation at G1 phase at GI50 after 24 hrs by propidium iodide staining based flow cytometry (reference value: 58.99%); format: functional; in short: as §2
[33] = tested on: MV4-11; experiment: Cell cycle arrest in human MV4-11 cells assessed as accumulation at S phase at GI50 after 24 hrs by propidium iodide staining based flow cytometry (reference value: 21.97%); format: functional; in short: as §2
[34] = tested on: MV4-11; experiment: Cell cycle arrest in human MV4-11 cells assessed as accumulation at G1 phase at 5 times GI50 after 24 hrs by propidium iodide staining based flow cytometry (reference value: 58.99%); format: functional; in short: as §2
[35] = tested on: MDA-MB-453; experiment: Growth inhibition of human MDA-MB-453 cells after 72 hrs by MTT assay; format: functional; settings: MDA-MB-453, 72 h; in short: as §1
[36] = Growth inhibition of human M249 cells after 72 hrs by resazurin or MTT assay; format: functional; settings: M249, 72 h
[37] = Growth inhibition of human MRC5 cells after 72 hrs by resazurin or MTT assay; format: cell-based
[38] = tested on: MV4-11; experiment: Cell cycle arrest in human MV4-11 cells assessed as accumulation at S phase at 5 times GI50 after 24 hrs by propidium iodide staining based flow cytometry (reference value: 21.97%); format: functional; in short: as §2

SMILES	Activity [1] [%]	GI50 [2] [nM]	Activity [3] [%]	GI50 [4] [nM]	Activity [5] [%]	Activity [6] [%]	Activity [7] [%]	GI50 [8] [nM]	Activity [9] [%]	Activity [10] [%]	GI50 [11] [nM]	Activity [12] [%]	GI50 at 72 h [13] [nM]	Activity [14] [%]	Activity [15] [%]	GI50 [16] [nM]	Activity [17] [%]	Activity [18] [%]	GI50 [19] [nM]	Activity [20] [%]	other results
CC(=O)c1c(C)c2cnc(Nc3ccc(N4CCNCC4)cn3)nc2n(C2CCCC2)c1=O [PALBOCICLIB]	90.49	50	2.54	62	89.5	0.12	7.16	4150	0.21	2.31	32	11.49	7440	4.67	1.81	66	4.13	90.99	1970	7.65	Activity [21]: 2.14%; GI50 [22]: 1220 nM; GI50 [23]: 2960 nM; Activity [24]: 0.17%; Activity [25]: 89.91%; Activity [26]: 6.28%; Activity [27]: 1.32%; Activity [28]: 4.12%; Activity [29]: 1.72%; GI50 [30]: 557 nM; GI50 [31]: 5960 nM; Activity [32]: 75.13%; Activity [33]: 12.18%; Activity [34]: 88.99%; GI50 [35]: 326 nM; GI50 [36]: 1990 nM; GI50 at 72 h [37]: > 10000 nM; Activity [38]: 5.07%
Cc1nc(NC2CCCC2)sc1-c1ccnc(Nc2ccc(N3CCOCC3)cn2)n1	90.43	209	2.33	385	81.18	0.35	7.03	> 10000	0.16	2.83	58	15.3	> 10000	10.53	4.09	681	10.91	92.71	2200	7.27	Activity [21]: 2.37%; GI50 [22]: 150 nM; GI50 [23]: 38 nM; Activity [24]: 0.06%; Activity [25]: 89.53%; Activity [26]: 4.9%; Activity [27]: 3.43%; Activity [28]: 5.75%; Activity [29]: 2.6%; GI50 [30]: 1890 nM; GI50 [31]: > 10000 nM; Activity [32]: 63.57%; Activity [33]: 17.77%; Activity [34]: 71.66%; GI50 [35]: 3680 nM; GI50 [36]: 82 nM; GI50 at 72 h [37]: > 10000 nM; Activity [38]: 13.85%
